Assay results taken from ChEMBL document CHEMBL4706580, “4-Amino-1,2,4-triazole-3-thione-derived Schiff bases as metallo-β-lactamase inhibitors” (Eur J Med Chem, 2020).
The source made the active and inactive calls. No cut-off for these calls is given here.

Columns and labels:
[1] = test system: Escherichia coli; assay: Synergistic antibacterial activity against NDM-1 producing Escherichia coli assessed ass MIC of ceftazidime/avibactam at 32 ug/ml by broth microdilution method; type: functional; settings: dose 32 µg/ml
Outline: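 MIC of ceftazidime-avibactam (avibactam fixed at 4 µg/mL) by CLSI broth microdilution in Mueller-Hinton broth. Used the NDM-1-producing multidrug-resistant E. coli clinical isolate SI-001M at 5 × 10⁴ CFU/well, with and without inhibitor at a fixed 32 µg/ml. No colistin added. Triplicate determinations.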

[2] = Inhibition of beta-lactamase VIM-2 (unknown origin) expressed in Escherichia coli LZ2310 assessed as potentiation of cefoxitin antibacterial activity by measuring cefoxitin induced diameter of inhibition zone at 120 uM incubated for 18 hrs by disk diffusion method (reference value: 14 mm)
Outline: (§1)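 Efflux-deficient E. coli LZ2310 (NorE, MdfA, AcrA knocked out) carrying pLB-II with the cloned MBL gene. Mueller-Hinton, CLSI disk diffusion; antibiotic disks (30 µg cefoxitin for VIM-2, 10 µg ampicillin for VIM-4, 30 µg ceftazidime for NDM-1/IMP-1) loaded with inhibitor in DMSO (≤15 µL). Zone diameter after 18 h, 35 ± 1 °C; DMSO and 220 µg EDTA controls. Triplicate.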

[3] = test system: Escherichia coli; assay: Synergistic antibacterial activity against NDM-1 producing Escherichia coli assessed as MIC of meropenem at 32 ug/ml by broth microdilution method; type: functional; settings: dose 32 µg/ml
[4] = Inhibition of beta-lactamase IMP-1 (unknown origin) expressed in Escherichia coli BL21(DE3) using imipenem as substrate by measuring substrate hydrolysis by spectrophotometric analysis
Outline: (§2)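 Purified enzyme (overproduced in E. coli BL21(DE3), pET-9a; ion-exchange and gel filtration), 1-70 nM final. Reporter substrate 150 μM imipenem, read at 300 nm, 30 °C, 50 mM HEPES pH 7.5. Single-point screen at 100 or 200 μM; Ki from v0/vi vs [I] (0.5–1,000 μM final) assuming competitive inhibition, or Dixon plot. Triplicate.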

[5] = test system: Escherichia coli; assay: Antibacterial activity against NDM-1 producing Escherichia coli in presence of colistin by broth microdilution method.; type: functional
[6] = test system: Escherichia coli; assay: Synergistic antibacterial activity against NDM-1 producing Escherichia coli assessed as MIC of imipenem at 32 ug/ml by broth microdilution method; type: functional; settings: dose 32 µg/ml
[7] = Inhibition of beta-lactamase NDM1 (unknown origin) expressed in Escherichia coli BL21(DE3) using cefotaxime/nitrocefin as substrate by measuring substrate hydrolysis by spectrophotometric analysis
Outline: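 His-tagged enzyme from E. coli BL21(DE3) pET-15b, affinity-purified, 1-70 nM final. Reporter substrate 120 μM cefotaxime (260 nm) or 100 μM nitrocefin (482 nm), 30 °C, 50 mM HEPES pH 7.5. Inhibitor 0.5–1,000 μM final; competitive Ki from v0/vi vs [I] slope or Dixon plot. Triplicate.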

[8] = Inhibition of beta-lactamase NDM-1 (unknown origin) expressed in Escherichia coli LZ2310 assessed as potentiation of ceftazidime antibacterial activity by measuring ceftazidime induced diameter of inhibition zone at 40 uM incubated for 18 hrs by disk diffusion method (reference value: 15 mm); outline: as §1
[9] = target: Hydroxyacylglutathione hydrolase (Homo sapiens); assay: Inhibition of human Glyoxalase II expressed in Escherichia coli BL21 (DE3)
[10] = Inhibition of beta-lactamase IMP-1 (unknown origin) expressed in Escherichia coli LZ2310 assessed as potentiation of ceftazidime antibacterial activity by measuring ceftazidime induced diameter of inhibition zone at 40 uM incubated for 18 hrs by disk diffusion method (reference value: 9 mm); outline: as §1
[11] = Inhibition of beta-lactamase L1 (unknown origin) expressed in Escherichia coli BL21(DE3) using nitrocefin as substrate by measuring substrate hydrolysis preincubated for 30 mins by spectrophotometric analysis
Outline: (§3)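 Enzyme 0.2–0.8 nM in 25 mM HEPES pH 7.5 with 50 μM ZnCl2 final, pre-incubated 30 min at 21 °C with inhibitor (100 μM screen). Nitrocefin 100 μM final, read at 482 nm, 30 °C. Residual activity vs three uninhibited samples; Ki (1–100 μM inhibitor) from Hanes linearization, competitive model. Triplicate.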

[12] = Inhibition of beta-lactamase VIM4 (unknown origin) expressed in Escherichia coli BL21(DE3) using imipenem as substrate by measuring substrate hydrolysis by spectrophotometric analysis; outline: as §2
[13] = Inhibition of beta-lactamase VIM-2 (unknown origin) expressed in Escherichia coli LZ2310 assessed as potentiation of cefoxitin antibacterial activity by measuring cefoxitin induced diameter of inhibition zone at 40 uM incubated for 18 hrs by disk diffusion method (reference value: 14 mm); outline: as §1
[14] = test system: Escherichia coli; assay: Synergistic antibacterial activity against NDM-1 producing Escherichia coli assessed as MIC of ceftazidime at 32 ug/ml by broth microdilution method; type: functional; settings: dose 32 µg/ml
[15] = Inhibition of beta-lactamase CphA (unknown origin) expressed in Escherichia coli BL21(DE3) using imipenem as substrate by measuring substrate hydrolysis by spectrophotometric analysis
Outline: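 Enzyme 0.2–0.8 nM in 15 mM cacodylate pH 6.5, no added zinc, pre-incubated 30 min at 21 °C with inhibitor (100 μM screen). Imipenem substrate added from 10 mM stock; hydrolysis at 300 nm, 30 °C. Residual activity vs three uninhibited samples; Ki (1–100 μM inhibitor) by Hanes linearization, competitive model. Triplicate.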

[16] = Inhibition of beta-lactamase VIM2 (unknown origin) expressed in Escherichia coli BL21(DE3) using imipenem as substrate by measuring substrate hydrolysis by spectrophotometric analysis; outline: as §2
[17] = Inhibition of beta-lactamase NDM-1 (unknown origin) expressed in Escherichia coli LZ2310 assessed as potentiation of ceftazidime antibacterial activity by measuring ceftazidime induced diameter of inhibition zone at 80 uM incubated for 18 hrs by disk diffusion method (reference value: 15 mm); outline: as §1
[18] = Inhibition of beta-lactamase VIM-2 (unknown origin) expressed in Escherichia coli LZ2310 assessed as potentiation of cefoxitin antibacterial activity by measuring cefoxitin induced diameter of inhibition zone at 80 uM incubated for 18 hrs by disk diffusion method (reference value: 14 mm); outline: as §1
[19] = Inhibition of beta-lactamase VIM4 (unknown origin) expressed in Escherichia coli BL21(DE3) using imipenem as substrate by measuring substrate hydrolysis at 200 uM by spectrophotometric analysis; outline: as §2
[20] = Inhibition of beta-lactamase NDM1 (unknown origin) expressed in Escherichia coli BL21(DE3) using cefotaxime/nitrocefin as substrate by measuring substrate hydrolysis at 100 uM by spectrophotometric analysis
[21] = Inhibition of beta-lactamase VIM4 (unknown origin) expressed in Escherichia coli BL21(DE3) using imipenem as substrate by measuring substrate hydrolysis at 100 uM by spectrophotometric analysis; outline: as §2
[22] = Inhibition of beta-lactamase IMP-1 (unknown origin) expressed in Escherichia coli BL21(DE3) using imipenem as substrate by measuring substrate hydrolysis at 100 uM by spectrophotometric analysis; outline: as §2
[23] = Inhibition of beta-lactamase L1 (unknown origin) expressed in Escherichia coli BL21(DE3) using nitrocefin as substrate by measuring substrate hydrolysis at 100 uM preincubated for 30 mins by spectrophotometric analysis; outline: as §3
[24] = Inhibition of beta-lactamase VIM2 (unknown origin) expressed in Escherichia coli BL21(DE3) using imipenem as substrate by measuring substrate hydrolysis at 200 uM by spectrophotometric analysis; outline: as §2
[25] = Inhibition of beta-lactamase IMP-1 (unknown origin) expressed in Escherichia coli LZ2310 assessed as potentiation of ceftazidime antibacterial activity by measuring ceftazidime induced diameter of inhibition zone at 80 uM incubated for 18 hrs by disk diffusion method (reference value: 9 mm); outline: as §1
[26] = Inhibition of beta-lactamase L1 (unknown origin) expressed in Escherichia coli BL21(DE3) using nitrocefin as substrate by measuring substrate hydrolysis at 200 uM preincubated for 30 mins by spectrophotometric analysis
[27] = Inhibition of beta-lactamase NDM1 (unknown origin) expressed in Escherichia coli BL21(DE3) using cefotaxime/nitrocefin as substrate by measuring substrate hydrolysis at 200 uM by spectrophotometric analysis
[28] = Inhibition of beta-lactamase VIM2 (unknown origin) expressed in Escherichia coli BL21(DE3) using imipenem as substrate by measuring substrate hydrolysis at 100 uM by spectrophotometric analysis; outline: as §2
[29] = Inhibition of beta-lactamase IMP-1 (unknown origin) expressed in Escherichia coli BL21(DE3) using imipenem as substrate by measuring substrate hydrolysis at 200 uM by spectrophotometric analysis; outline: as §2
[30] = Inhibition of beta-lactamase VIM-2 (unknown origin) expressed in Escherichia coli XL-1 assessed as potentiation of cefoxitin antibacterial activity by measuring cefoxitin induced diameter of inhibition zone at 120 uM incubated for 18 hrs by disk diffusion method (reference value: 8 mm)
Outline: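 Wild-type efflux E. coli XL-1 Blue transformed with pLB-II-VIM-2. Mueller-Hinton disk diffusion per CLSI, 30 µg cefoxitin disks loaded with inhibitor dissolved in DMSO (≤15 µL). Growth-inhibition zone measured after 18 h at 35 ± 1 °C; DMSO negative and 220 µg EDTA positive controls. Triplicate.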

| MIC [1] | MIC [3] | MIC [5] | MIC [6] | MIC [14] | inhibition [23] | inhibition [28] | SMILES | Ki [4] | Ki [7] | Ki [11] | Ki [12] | Ki [16] | also measured |
| --- | --- | --- | --- | --- | --- | --- | --- | --- | --- | --- | --- | --- | --- |
| > 256 µg/mL | 64 µg/mL | > 256 µg/mL | 8 µg/mL | > 256 µg/mL |  |  | O=C(O)c1ccccc1/C=N/n1c(Cc2ccc3ccccc3c2)n[nH]c1=S | 34.4 µM | 1700 nM | 500 nM | 5 µM | 2400 nM | inhibition zone (IZ) [2]: 16 mm; inhibition zone (IZ) [8]: 15 mm; IC50 [9]: 30 µM; inhibition zone (IZ) [10]: 9 mm; inhibition zone (IZ) [13]: 14 mm; Ki [15]: 15 µM |
| > 256 µg/mL | 32 µg/mL | > 256 µg/mL | 8 µg/mL | > 256 µg/mL |  |  | O=C(O)c1ccccc1/C=N/n1c(-c2ccc(-c3ccccc3)cc2)n[nH]c1=S | 32.4 µM | 1300 nM | 900 nM | 4 µM | 2500 nM | inhibition zone (IZ) [17]: 15 mm; inhibition zone (IZ) [18]: 15 mm |
|  |  |  |  |  | inactive | inactive | S=c1[nH]nc(Cc2ccc3ccccc3c2)n1/N=C/c1ccc(OCc2ccccc2)cc1 |  |  |  |  |  | inhibition [19]: inactive; inhibition [20]: inactive; inhibition [21]: inactive; inhibition [22]: inactive; inhibition [24]: inactive; inhibition zone (IZ) [25]: 9 mm; inhibition [26]: inactive; inhibition [27]: inactive; inhibition [29]: inactive |
|  |  |  |  |  | 15% | 53% | Oc1ccc(/C=N/n2c(-c3cccc(C(F)(F)F)c3)n[nH]c2=S)c(O)c1 | 66.2 µM | 32500 nM |  | 3.5 µM |  | inhibition zone (IZ) [30]: 12 mm |
